Published values pooled from the literature.
Compare with care: the assays were run in different laboratories.

| SMILES | target or system | test | test system | setting | quantity | value |
| --- | --- | --- | --- | --- | --- | --- |
| OC[C@@H](O)[C@@H](O)[C@H](O)[C@H](O)CO | – | – | Caco-2 | – | Papp A→B | 0.249 ×10⁻⁶ cm/s |
| N=c1c2c(-c3ccccc3)c(-c3ccccc3)n(Cc3ccccc3)c2ncn1[C@H]1CC[C@H](O)CC1 | – | – | female minipig, plasma | oral, 2.5 mg/kg, single dose | Cmax | 785 ng/mL |
| COC(=O)C(NC(=O)c1cn(CCCCCF)c2ccccc12)C(C)(C)C (centres unmarked) | – | – | male Sprague-Dawley rat, plasma | subcutaneous, 200 µg/kg | AUC(0-t) | 37.7 ng·h/mL |
| CC(C)(C)[C@H](NC(=O)[C@H](CCONC(=N)N)NC(=O)Cc1ccc(CNC(=N)N)cc1)C(=O)N[C@@H](CCONC(=N)N)C(=O)NCc1ccc(C(=N)N)cc1 | – | – | male Sprague-Dawley rat, plasma | intravenous, 1 mg/kg | AUC(0-t) | 2090 ng·h/mL |
| O=C([O-])C(=O)[O-].[NH-][C@@H]1CCCC[C@H]1[NH-].[Pt+4] (relative stereo) | – | – | rat, plasma | intravenous, 5 mg/kg | AUC(0-inf) | 2540 ng·h/mL |
| Cl.Cl.O=C(CCN1CCCCC1)c1ccc(-c2ccc(C(=O)CCN3CCCCC3)cc2)cc1 | – | – | Sprague-Dawley rat, plasma | oral, 100 mg/kg | AUC(0-t) | 978 ng·h/mL |
| CN(C)C(=O)Oc1cc(OC(=O)N(C)C)cc(-c2cc3ccc(O)cc3o2)c1 | – | – | male rat, plasma | intravenous, 5 mg/kg | AUC(0-t) | 589 ng·h/mL |
| O=c1c(O[C@@H]2O[C@H](CO)[C@@H](O)[C@H](O)[C@H]2O)c(-c2ccc(O)cc2)oc2cc(O)cc(O)c12 | HCT-116 | cell growth or viability, WST-1 | – | – | IC50 | 36.6 µM |
| O=C(Nc1ccc2c(c1)B(O)OC2)c1ccc(Oc2ccccc2)cc1 | – | – | PAMPA | 200 µM, 5 h, pH 7.4 | Papp | 0.82 ×10⁻⁶ cm/s |
| CC[C@@H]1CN2CCc3c([nH]c4cccc(OC)c34)[C@H]2C[C@@H]1/C(=C\OC)C(=O)OC | – | – | Caco-2 | pH 7.4 | Papp A→B | 14.2 cm/s |
| CCCCCCCCCCCC(=O)NC(C)(C)C(=O)N1CCC[C@H]1C(=O)NC(C)(C)C(=O)NC(C)(C)C(=O)N1CCC[C@H]1C(=O)NC(C)(C)C(=O)NC(C)(C)C(=O)N1CCC[C@H]1C(=O)N[C@@H](C)C(=O)NC(C)(C)C(=O)NCCC(=O)N[C@@H](C)C(=O)NC(C)(C)C(=O)NC(C)(C)C(=O)NCCC(=O)NC(C)(C)C(=O)NC(C)(C)C(=O)NC(C)(C)C(=O)N[C@@H](C)C(=O)NCCC(=O)O | HCT-116 | cell growth or viability, MTT | – | 24 h | IC50 | 1 µM |
